≈ marks a conversion by molar mass, not a printed value.
What was measured:
Mycobacterium avium [1] = test: Antimycobacterial activity against isoniazid resistance Mycobacterium avium 330/88 after 14 days by micromethod; format: functional; conditions: 330/88, 336 h
Method in brief: (§1)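 Inocula: M. tuberculosis My 331/88 at 10^-3 dilution, M. avium My 330/88 at 10^-5, M. kansasii My 235/80 and clinical isolate 6509/96 at 10^-4. Compounds added in DMSO at 1000 down to 0.5 (twofold series). Read at 14 and 21 days, plus 7 days for M. kansasii. MIC taken as lowest concentration inhibiting growth.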

[2] = test system: Mycobacterium tuberculosis; test: Antimycobacterial activity against Mycobacterium tuberculosis 331/88 after 21 days by micromethod; format: functional; conditions: 331/88, 504 h; method in brief: as §1
Mycobacterium kansasii [3] = test: Antimycobacterial activity against Mycobacterium kansasii 6509/96 clinical isolate after 7 days by micromethod; format: functional; conditions: 6509/96, 168 h; method in brief: as §1
[4] = Selectivity index, ratio of IC50 for human HepG2 cells to MIC for Mycobacterium tuberculosis 331/88 after 14 days; format: functional
Method in brief: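 Cytotoxicity in Hep G2 cells (passage 12), 10,000 cells/well, in MEM with 10% FBS, 1% glutamine and 1% nonessential amino acids. Cells preincubated 24 h, 37 °C, 5% CO2. Compounds in DMSO at eight concentrations in quadruplicate, 24 h. MTS-type reagent added for 1.5 h, A490 read, IC50 taken at 50% viability. SI = this IC50 over the 14-day M. tuberculosis MIC.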

Mycobacterium kansasii [5] = test: Antimycobacterial activity against Mycobacterium kansasii 6509/96 clinical isolate after 21 days by micromethod; format: functional; conditions: 6509/96, 504 h; method in brief: as §1
Mycobacterium avium [6] = test: Antimycobacterial activity against isoniazid resistance Mycobacterium avium 330/88 after 21 days by micromethod; format: functional; conditions: 330/88, 504 h; method in brief: as §1
Mycobacterium kansasii [7] = test: Antimycobacterial activity against Mycobacterium kansasii 6509/96 clinical isolate after 14 days by micromethod; format: functional; conditions: 6509/96, 336 h; method in brief: as §1
Mycobacterium kansasii [8] = test: Antimycobacterial activity against isoniazid resistance Mycobacterium kansasii 225/80 after 7 days by micromethod; format: functional; conditions: 225/80, 168 h
Mycobacterium kansasii [9] = test: Antimycobacterial activity against isoniazid resistance Mycobacterium kansasii 225/80 after 21 days by micromethod; format: functional; conditions: 225/80, 504 h
Mycobacterium kansasii [10] = test: Antimycobacterial activity against isoniazid resistance Mycobacterium kansasii 225/80 after 14 days by micromethod; format: functional; conditions: 225/80, 336 h
[11] = test system: Mycobacterium tuberculosis; test: Antimycobacterial activity against Mycobacterium tuberculosis 331/88 after 14 days by micromethod; format: functional; conditions: 331/88, 336 h; method in brief: as §1
HepG2 = test: Cytotoxicity against human HepG2 cells after 24 hrs by CellTiter-96 cell viability assay; format: functional, cell-based; conditions: HepG2, 24 h
Method in brief: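 Hep G2 human hepatic cells (passage 12), 10,000 per well, grown 24 h at 37 °C, 5% CO2 in MEM with 1% glutamine, 10% FBS and 1% nonessential amino acids. Compounds in DMSO at eight increasing concentrations, quadruplicate, 24 h at 37 °C. Kit reagent added, 1.5 h at 37 °C, absorbance 490 nm. IC50 is the concentration reducing viability to 50% of control.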

[12] = molecular target: T1, Isocitrate lyase (Mycobacterium tuberculosis) (UniProt P9WKK7); test: Inhibition of Mycobacterium tuberculosis H37Rv isocitrate lyase expressed in Escherichia coli HB101 at 10 umol/L
T1 sequence (whole entry): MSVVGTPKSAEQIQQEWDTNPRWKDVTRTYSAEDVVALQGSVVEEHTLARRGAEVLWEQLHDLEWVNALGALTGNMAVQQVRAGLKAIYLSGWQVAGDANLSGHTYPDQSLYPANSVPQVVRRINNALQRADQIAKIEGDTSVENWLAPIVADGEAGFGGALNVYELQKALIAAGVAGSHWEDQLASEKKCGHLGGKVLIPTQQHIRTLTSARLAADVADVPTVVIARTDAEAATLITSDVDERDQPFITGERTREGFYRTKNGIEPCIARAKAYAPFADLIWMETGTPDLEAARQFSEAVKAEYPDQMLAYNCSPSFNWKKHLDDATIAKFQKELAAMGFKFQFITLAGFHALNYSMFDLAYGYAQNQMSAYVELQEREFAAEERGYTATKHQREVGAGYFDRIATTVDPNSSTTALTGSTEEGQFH
Method in brief: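 Isocitrate lyase assayed per Dixon–Kornberg in 96-well format. Buffer: 50 mmol/L KH2PO4, 4 mmol/L MgCl2, 4 mmol/L phenylhydrazine, 12 mmol/L cysteine, pH 7.0. Glyoxylate phenylhydrazone read at 324 nm. Compounds added in DMSO, with DMSO-alone inhibition subtracted.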

| SMILES | MIC (Mycobacterium avium [1]) [µM] | MIC [2] [µM] | MIC (Mycobacterium kansasii [3]) [µM] | Selectivity Index [4] | MIC (Mycobacterium kansasii [5]) [µM] | MIC (Mycobacterium avium [6]) [µM] | MIC (Mycobacterium kansasii [7]) [µM] | MIC (Mycobacterium kansasii [8]) [µM] | MIC (Mycobacterium kansasii [9]) [µM] | MIC (Mycobacterium kansasii [10]) [µM] | MIC [11] [µM] | IC50 (HepG2) [µM] | inhibition [12] [%] |
| --- | --- | --- | --- | --- | --- | --- | --- | --- | --- | --- | --- | --- | --- |
| COc1ccc(Cl)cc1C(=O)Nc1cc(C(F)(F)F)ccc1O | 62.5 (≈ 21.6 µg/mL) | 250 (≈ 86.4 µg/mL) | 62.5 (≈ 21.6 µg/mL) | 0.06 | 125 (≈ 43.2 µg/mL) | 125 (≈ 43.2 µg/mL) | 125 (≈ 43.2 µg/mL) | 32 (≈ 11.1 µg/mL) | 62.5 (≈ 21.6 µg/mL) | 62.5 (≈ 21.6 µg/mL) | 250 (≈ 86.4 µg/mL) | 15.4 | 0 |
| COc1ccc(Cl)cc1C(=O)Nc1ccc(Br)cc1O | 500 (≈ 178 µg/mL) | 8 (≈ 2.85 µg/mL) | 250 (≈ 89.2 µg/mL) | 2 | 250 (≈ 89.2 µg/mL) | 500 (≈ 178 µg/mL) | 250 (≈ 89.2 µg/mL) | 500 (≈ 178 µg/mL) | 500 (≈ 178 µg/mL) | 500 (≈ 178 µg/mL) | 4 (≈ 1.43 µg/mL) | 7.98 | 0 |
| COc1ccc(Cl)cc1C(=O)Nc1cc(Cl)c(Cl)cc1O | 125 (≈ 43.3 µg/mL) | 125 (≈ 43.3 µg/mL) | 125 (≈ 43.3 µg/mL) | 0.02 | 125 (≈ 43.3 µg/mL) | 125 (≈ 43.3 µg/mL) | 125 (≈ 43.3 µg/mL) | 125 (≈ 43.3 µg/mL) | 125 (≈ 43.3 µg/mL) | 125 (≈ 43.3 µg/mL) | 125 (≈ 43.3 µg/mL) | 2.98 | 7 |
| COc1ccc(Cl)cc1C(=S)Nc1cc(Br)ccc1O | 32 (≈ 11.9 µg/mL) | 32 (≈ 11.9 µg/mL) | 16 (≈ 5.96 µg/mL) | 0.55 | 32 (≈ 11.9 µg/mL) | 32 (≈ 11.9 µg/mL) | 16 (≈ 5.96 µg/mL) | 8 (≈ 2.98 µg/mL) | 16 (≈ 5.96 µg/mL) | 16 (≈ 5.96 µg/mL) | 16 (≈ 5.96 µg/mL) | 8.74 | 8 |
| COc1ccc(Cl)cc1C(=S)Nc1cc(Cl)ccc1O | 32 (≈ 10.5 µg/mL) | 32 (≈ 10.5 µg/mL) | 16 (≈ 5.25 µg/mL) | 0.54 | 32 (≈ 10.5 µg/mL) | 32 (≈ 10.5 µg/mL) | 32 (≈ 10.5 µg/mL) | 8 (≈ 2.63 µg/mL) | 16 (≈ 5.25 µg/mL) | 8 (≈ 2.63 µg/mL) | 16 (≈ 5.25 µg/mL) | 8.6 | 0 |
| COc1cc(Cl)ccc1C(=S)Nc1cc(C(F)(F)F)ccc1O | 32 (≈ 11.6 µg/mL) | 62.5 (≈ 22.6 µg/mL) | 32 (≈ 11.6 µg/mL) | 0.18 | 125 (≈ 45.2 µg/mL) | 62.5 (≈ 22.6 µg/mL) | 62.5 (≈ 22.6 µg/mL) | 32 (≈ 11.6 µg/mL) | 125 (≈ 45.2 µg/mL) | 62.5 (≈ 22.6 µg/mL) | 32 (≈ 11.6 µg/mL) | 5.74 | 0 |
| COc1cc(Cl)ccc1C(=S)Nc1cc(Cl)c(Cl)cc1O | 62.5 (≈ 22.7 µg/mL) | 32 (≈ 11.6 µg/mL) | 16 (≈ 5.8 µg/mL) | 0.1 | 62.5 (≈ 22.7 µg/mL) | 62.5 (≈ 22.7 µg/mL) | 32 (≈ 11.6 µg/mL) | 16 (≈ 5.8 µg/mL) | 62.5 (≈ 22.7 µg/mL) | 32 (≈ 11.6 µg/mL) | 32 (≈ 11.6 µg/mL) | 3.16 | 0 |
| COc1cc(Cl)ccc1C(=S)Nc1cc(Cl)ccc1O | 32 (≈ 10.5 µg/mL) | 62.5 (≈ 20.5 µg/mL) | 32 (≈ 10.5 µg/mL) | 0.14 | 125 (≈ 41 µg/mL) | 32 (≈ 10.5 µg/mL) | 62.5 (≈ 20.5 µg/mL) | 16 (≈ 5.25 µg/mL) | 125 (≈ 41 µg/mL) | 62.5 (≈ 20.5 µg/mL) | 62.5 (≈ 20.5 µg/mL) | 8.49 | 9 |
| COc1ccc(Cl)cc1C(=S)Nc1cc(C(F)(F)F)ccc1O | 62.5 (≈ 22.6 µg/mL) | 32 (≈ 11.6 µg/mL) | 16 (≈ 5.79 µg/mL) | 0.18 | 32 (≈ 11.6 µg/mL) | 62.5 (≈ 22.6 µg/mL) | 32 (≈ 11.6 µg/mL) | 32 (≈ 11.6 µg/mL) | 62.5 (≈ 22.6 µg/mL) | 62.5 (≈ 22.6 µg/mL) | 32 (≈ 11.6 µg/mL) | 5.86 | 8 |
| COc1cc(Cl)ccc1C(=O)Nc1ccc(Br)cc1O | 125 (≈ 44.6 µg/mL) | 125 (≈ 44.6 µg/mL) | 125 (≈ 44.6 µg/mL) | 0.37 | 125 (≈ 44.6 µg/mL) | 125 (≈ 44.6 µg/mL) | 125 (≈ 44.6 µg/mL) | 125 (≈ 44.6 µg/mL) | 125 (≈ 44.6 µg/mL) | 125 (≈ 44.6 µg/mL) | 125 (≈ 44.6 µg/mL) | 46.6 | 0 |
